Assay results: ChEMBL document CHEMBL1156759, “Identification and optimization of inhibitors of Trypanosomal cysteine proteases: cruzain, rhodesain, and TbCatB” (J Med Chem, 2010)
Calls of active or inactive are those of the source. The rule behind the calls is not given here.

Experiments:
Cathepsin L2 = biological target: T1, Cathepsin L2 (Homo sapiens, UniProt O60911); test: Inhibition of human Cathepsin V
T1 sequence (O60911 whole entry): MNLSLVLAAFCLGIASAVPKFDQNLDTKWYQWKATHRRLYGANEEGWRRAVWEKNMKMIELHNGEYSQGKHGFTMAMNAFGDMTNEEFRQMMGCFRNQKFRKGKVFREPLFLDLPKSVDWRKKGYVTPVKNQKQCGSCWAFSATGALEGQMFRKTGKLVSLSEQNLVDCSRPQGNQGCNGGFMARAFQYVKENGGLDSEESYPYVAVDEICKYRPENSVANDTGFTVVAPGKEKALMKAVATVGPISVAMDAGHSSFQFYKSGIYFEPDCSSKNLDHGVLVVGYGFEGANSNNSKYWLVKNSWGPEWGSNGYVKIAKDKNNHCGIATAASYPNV
Summary of the method: (§1)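 Profiling panel run externally as 10-dose, 3-fold serial dilutions of compound. Protease activity followed as a time course of fluorescence increase from a fluorescently labeled peptide substrate. The initial linear slope (signal/min) was analysed.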

Cruzipain [1] = biological target: T2, Cruzipain (Trypanosoma cruzi, UniProt P25779); test: Inhibition of Trypanosoma cruzi cruzain after 15 mins; details: read-out: IC50
Summary of the method: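 Cruzain at 1.5 nM final in 100 mM acetate pH 5.5, 5 mM DTT, 0.01% Triton X-100; compounds as serial 2-fold dilutions pin-transferred in DMSO. 15 min room-temperature preincubation, then Z-FR-AMC 2 μM final. Kinetic fluorescence read at ex 340/em 450 nm. Percent inhibition from the first 60 s signal change versus no-enzyme and uninhibited controls (48 wells each).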

Cathepsin Z = Cathepsin Z (Homo sapiens, UniProt Q9UBR2); test: Inhibition of human Cathepsin X/Z; summary of the method: as §1
Dipeptidyl peptidase 1 = Dipeptidyl peptidase 1 (Homo sapiens, UniProt P53634); test: Inhibition of human Cathepsin C; summary of the method: as §1
[2] = biological target: Disintegrin and metalloproteinase domain-containing protein 17 (Homo sapiens, UniProt P78536); test: Inhibition of human TACE; summary of the method: as §1
[3] = Inhibition of human Proteinase A; summary of the method: as §1
Trypanosoma cruzi = test: Antitrypanosomal activity against Trypanosoma cruzi Y trypomastigotes infected in mouse J774 cells at 10 uM after 27 days medium replaced every 48 hrs; type: functional, organism-based
Summary of the method: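 Irradiated (1000 rad) J774 macrophages plated overnight, infected 2 h with Y strain trypomastigotes, parasites removed, then cultured in RPMI-1640 with compound (n = 3); untreated infected and 10 μM K777 controls per experiment. Medium replaced every 48 h over 27 days; daily phase-contrast microscopy (400×) for free trypomastigotes and host toxicity; cultures kept 14 further days to confirm cure.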

Procathepsin L = Procathepsin L (Homo sapiens, UniProt P07711); test: Inhibition of human Cathepsin L; summary of the method: as §1
[4] = biological target: Matrix metalloproteinase-14 (Homo sapiens, UniProt P50281); test: Inhibition of human MMP14; summary of the method: as §1
[5] = Inhibition of recombinant Trypanosoma brucei cathepsin B after 5 mins by spectrofluorimetric analysis
Summary of the method: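 Recombinant TbCatB at 258 nM in 100 mM sodium acetate pH 5.5, 5 mM DTT, 0.001% Triton X-100, preincubated with compound in DMSO for 5 min at room temperature. Z-Phe-Arg-AMC 10 μM added to start. Rate of fluorescence rise read at ex 355/em 460 nm; DMSO control wells; IC50 from curve fitting.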

Papain = biological target: T3, Papain (Carica papaya, UniProt P00784); test: Inhibition of papaya papain; summary of the method: as §1
T3 sequence (P00784 whole entry): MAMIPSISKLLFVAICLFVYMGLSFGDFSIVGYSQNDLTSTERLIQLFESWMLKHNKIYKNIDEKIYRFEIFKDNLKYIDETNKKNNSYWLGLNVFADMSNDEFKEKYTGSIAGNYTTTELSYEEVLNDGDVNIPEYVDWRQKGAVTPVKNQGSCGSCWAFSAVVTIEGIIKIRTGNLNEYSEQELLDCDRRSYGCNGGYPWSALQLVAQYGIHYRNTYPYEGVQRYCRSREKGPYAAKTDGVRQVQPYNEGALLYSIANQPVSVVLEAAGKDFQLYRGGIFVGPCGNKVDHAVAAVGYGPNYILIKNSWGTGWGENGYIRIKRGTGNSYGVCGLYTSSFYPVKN

Cathepsin K = biological target: T4, Cathepsin K (Homo sapiens, UniProt P43235); test: Inhibition of human Cathepsin K/O2; summary of the method: as §1
T4 sequence (P43235 whole entry): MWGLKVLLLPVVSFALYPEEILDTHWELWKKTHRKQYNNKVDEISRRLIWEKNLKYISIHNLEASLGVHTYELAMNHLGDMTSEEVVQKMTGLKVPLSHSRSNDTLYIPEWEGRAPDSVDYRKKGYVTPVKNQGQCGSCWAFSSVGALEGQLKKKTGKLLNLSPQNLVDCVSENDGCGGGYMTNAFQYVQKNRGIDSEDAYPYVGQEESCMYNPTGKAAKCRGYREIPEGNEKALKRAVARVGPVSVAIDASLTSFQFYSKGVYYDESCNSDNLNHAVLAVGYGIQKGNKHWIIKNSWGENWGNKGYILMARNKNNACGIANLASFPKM

Cathepsin B = Cathepsin B (Homo sapiens, UniProt P07858); test: Inhibition of human Cathepsin B; summary of the method: as §1
Pro-cathepsin H = biological target: T5, Pro-cathepsin H (Homo sapiens, UniProt P09668); test: Inhibition of human Cathepsin H; summary of the method: as §1
T5 sequence (P09668 whole entry): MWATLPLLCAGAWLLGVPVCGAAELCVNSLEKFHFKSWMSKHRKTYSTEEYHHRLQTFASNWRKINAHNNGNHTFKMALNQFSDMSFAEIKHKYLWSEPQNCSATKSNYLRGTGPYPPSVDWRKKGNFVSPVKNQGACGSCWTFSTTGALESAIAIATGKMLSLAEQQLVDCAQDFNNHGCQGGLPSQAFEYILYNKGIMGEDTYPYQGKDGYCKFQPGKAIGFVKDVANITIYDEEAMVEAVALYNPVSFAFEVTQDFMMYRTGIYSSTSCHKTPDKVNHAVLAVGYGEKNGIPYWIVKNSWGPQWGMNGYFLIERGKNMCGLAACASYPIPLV

Caspase-4 = Caspase-4 (Homo sapiens, UniProt P49662); test: Inhibition of human Caspase 4; summary of the method: as §1
Canis familiaris = species: Canis familiaris; test: Toxicity in dog; type: organism-based, Canis lupus familiaris; details: in vivo
Cruzipain [6] = biological target: T2, Cruzipain; test: Inhibition of recombinant Trypanosoma cruzi cruzain after 5 mins by spectrofluorimetric analysis
Summary of the method: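 Recombinant cruzain at 4 nM (activated procruzain, anion-exchange purified) in 100 mM sodium acetate pH 5.5, 5 mM DTT, 0.001% Triton X-100. Preincubated 5 min at room temperature with compound in DMSO, then Z-Phe-Arg-AMC 10 μM. Fluorescence rate read at ex 355/em 460 nm; DMSO controls; IC50 by curve fitting.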

Cathepsin S = Cathepsin S (Homo sapiens, UniProt P25774); test: Inhibition of human Cathepsin S; summary of the method: as §1
[7] = Inhibition of recombinant Trypanosoma brucei rhodesain after 5 mins by spectrofluorimetric analysis
Summary of the method: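 Recombinant rhodesain, 4 nM, preincubated 5 min at room temperature with compound (DMSO) in 100 mM sodium acetate pH 5.5, 5 mM DTT, 0.001% Triton X-100. Reaction started with 10 μM Z-Phe-Arg-AMC; rate of AMC fluorescence increase read at ex 355/em 460 nm. IC50 from curve fitting; DMSO-only wells as positive control.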

Beta-secretase 1 = Beta-secretase 1 (Homo sapiens, UniProt P56817); test: Inhibition of human BACE1; summary of the method: as §1
Rattus norvegicus = species: Rattus norvegicus; test: Toxicity in rat; type: organism-based; details: in vivo
Mus musculus = species: Mus musculus; test: Toxicity in mouse; type: organism-based; details: in vivo
Proteinase K = Proteinase K (Engyodontium album, UniProt P06873); test: Inhibition of human Proteinase K; parameters: species or system Parengyodontium album; summary of the method: as §1
Kallikrein-4 = Kallikrein-4 (Homo sapiens, UniProt Q9Y5K2); test: Inhibition of human Kallikrein 4; summary of the method: as §1
Cruzipain [8] = biological target: T2, Cruzipain; test: Competitive inhibition of recombinant Trypanosoma cruzi cruzain by Lineweaver-Burke plot analysis
[9] = Inhibition of human Chymotrypsin; summary of the method: as §1
Cathepsin G = Cathepsin G (Homo sapiens, UniProt P08311); test: Inhibition of human Cathepsin G; summary of the method: as §1
Neutrophil elastase = Neutrophil elastase (Homo sapiens, UniProt P08246); test: Inhibition of human Elastase; summary of the method: as §1
[10] = Inhibition of human CCC1s; summary of the method: as §1
Caspase-1 = Caspase-1 (Homo sapiens, UniProt P29466); test: Inhibition of human Caspase 1; summary of the method: as §1
Caspase-1, sequence (P29466 120-297 limits assumed): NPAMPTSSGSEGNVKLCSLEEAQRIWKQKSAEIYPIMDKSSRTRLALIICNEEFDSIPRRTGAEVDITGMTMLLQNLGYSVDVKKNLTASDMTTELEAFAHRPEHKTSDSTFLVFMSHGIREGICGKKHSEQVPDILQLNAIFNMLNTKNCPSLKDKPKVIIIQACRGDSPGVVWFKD
Caspase-1, sequence (P29466 317-404 limits assumed): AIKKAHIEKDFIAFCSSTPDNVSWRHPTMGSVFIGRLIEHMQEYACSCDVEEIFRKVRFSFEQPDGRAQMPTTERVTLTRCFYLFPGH

Procathepsin L, sequence (P07711 whole entry): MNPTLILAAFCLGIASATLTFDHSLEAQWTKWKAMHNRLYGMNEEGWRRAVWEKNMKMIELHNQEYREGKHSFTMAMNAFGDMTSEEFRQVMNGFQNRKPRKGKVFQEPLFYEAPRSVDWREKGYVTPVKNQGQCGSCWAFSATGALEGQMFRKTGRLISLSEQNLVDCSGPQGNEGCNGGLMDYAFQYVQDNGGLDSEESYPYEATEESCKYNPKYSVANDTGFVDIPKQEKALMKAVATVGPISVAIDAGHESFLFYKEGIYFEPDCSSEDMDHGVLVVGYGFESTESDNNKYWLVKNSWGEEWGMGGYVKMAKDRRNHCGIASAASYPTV
T2 sequence (P25779 whole entry): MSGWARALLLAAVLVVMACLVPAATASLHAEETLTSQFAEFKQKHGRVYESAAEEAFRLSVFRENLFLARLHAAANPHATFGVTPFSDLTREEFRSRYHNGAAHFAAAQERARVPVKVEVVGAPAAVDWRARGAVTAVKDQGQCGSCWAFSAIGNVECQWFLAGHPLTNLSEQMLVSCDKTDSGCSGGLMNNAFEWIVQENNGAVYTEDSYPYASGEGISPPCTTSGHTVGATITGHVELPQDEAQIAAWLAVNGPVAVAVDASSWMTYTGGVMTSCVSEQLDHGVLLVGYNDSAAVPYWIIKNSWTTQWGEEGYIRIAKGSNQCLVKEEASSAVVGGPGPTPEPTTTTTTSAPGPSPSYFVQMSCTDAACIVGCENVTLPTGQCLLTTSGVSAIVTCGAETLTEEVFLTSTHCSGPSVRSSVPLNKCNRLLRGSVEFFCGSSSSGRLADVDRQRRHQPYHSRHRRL
Cathepsin Z, sequence (Q9UBR2 whole entry): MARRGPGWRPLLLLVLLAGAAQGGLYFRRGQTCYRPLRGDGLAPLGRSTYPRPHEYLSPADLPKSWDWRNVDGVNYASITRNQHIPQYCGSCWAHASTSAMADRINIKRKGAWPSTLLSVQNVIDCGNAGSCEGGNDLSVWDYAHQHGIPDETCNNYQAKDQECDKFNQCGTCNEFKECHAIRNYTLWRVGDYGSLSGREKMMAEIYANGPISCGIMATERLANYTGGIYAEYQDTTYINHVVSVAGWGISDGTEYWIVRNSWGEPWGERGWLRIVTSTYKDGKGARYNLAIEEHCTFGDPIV
Dipeptidyl peptidase 1, sequence (P53634 25-134 limits assumed): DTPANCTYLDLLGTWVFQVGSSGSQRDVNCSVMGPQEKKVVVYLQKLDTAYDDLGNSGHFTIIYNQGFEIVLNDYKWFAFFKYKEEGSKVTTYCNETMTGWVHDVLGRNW
Dipeptidyl peptidase 1, sequence (P53634 231-394 limits assumed): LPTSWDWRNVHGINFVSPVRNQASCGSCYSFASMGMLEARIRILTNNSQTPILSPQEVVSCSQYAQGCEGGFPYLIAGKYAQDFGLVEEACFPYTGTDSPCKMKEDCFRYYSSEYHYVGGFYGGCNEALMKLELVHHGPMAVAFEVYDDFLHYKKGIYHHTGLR
Dipeptidyl peptidase 1, sequence (P53634 395-463 limits assumed): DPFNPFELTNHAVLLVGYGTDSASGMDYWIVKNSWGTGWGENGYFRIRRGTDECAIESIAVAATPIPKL
Cathepsin S, sequence (P25774 whole entry): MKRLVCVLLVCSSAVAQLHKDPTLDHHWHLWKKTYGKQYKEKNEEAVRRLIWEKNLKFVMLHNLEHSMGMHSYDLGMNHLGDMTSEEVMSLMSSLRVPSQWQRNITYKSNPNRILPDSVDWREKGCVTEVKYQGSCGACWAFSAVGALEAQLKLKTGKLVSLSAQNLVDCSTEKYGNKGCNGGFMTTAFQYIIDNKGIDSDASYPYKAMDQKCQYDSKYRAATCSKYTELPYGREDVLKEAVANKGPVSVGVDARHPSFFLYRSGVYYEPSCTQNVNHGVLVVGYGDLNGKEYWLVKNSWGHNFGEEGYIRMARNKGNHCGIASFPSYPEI
Kallikrein-4, sequence (Q9Y5K2 whole entry): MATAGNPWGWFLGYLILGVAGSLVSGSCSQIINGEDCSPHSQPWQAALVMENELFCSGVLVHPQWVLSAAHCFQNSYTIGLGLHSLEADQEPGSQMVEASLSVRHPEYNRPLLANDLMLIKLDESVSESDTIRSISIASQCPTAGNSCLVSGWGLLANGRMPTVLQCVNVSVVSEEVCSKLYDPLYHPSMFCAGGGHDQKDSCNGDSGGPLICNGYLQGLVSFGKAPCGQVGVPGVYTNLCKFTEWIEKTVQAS
Neutrophil elastase, sequence (P08246 whole entry): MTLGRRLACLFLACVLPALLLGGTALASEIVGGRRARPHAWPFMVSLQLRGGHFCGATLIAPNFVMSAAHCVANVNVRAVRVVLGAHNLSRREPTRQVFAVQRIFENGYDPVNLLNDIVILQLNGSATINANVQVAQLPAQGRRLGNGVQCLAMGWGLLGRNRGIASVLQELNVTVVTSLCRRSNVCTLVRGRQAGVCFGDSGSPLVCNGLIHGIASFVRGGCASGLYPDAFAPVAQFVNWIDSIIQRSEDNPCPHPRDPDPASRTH
Proteinase K, sequence (P06873 whole entry): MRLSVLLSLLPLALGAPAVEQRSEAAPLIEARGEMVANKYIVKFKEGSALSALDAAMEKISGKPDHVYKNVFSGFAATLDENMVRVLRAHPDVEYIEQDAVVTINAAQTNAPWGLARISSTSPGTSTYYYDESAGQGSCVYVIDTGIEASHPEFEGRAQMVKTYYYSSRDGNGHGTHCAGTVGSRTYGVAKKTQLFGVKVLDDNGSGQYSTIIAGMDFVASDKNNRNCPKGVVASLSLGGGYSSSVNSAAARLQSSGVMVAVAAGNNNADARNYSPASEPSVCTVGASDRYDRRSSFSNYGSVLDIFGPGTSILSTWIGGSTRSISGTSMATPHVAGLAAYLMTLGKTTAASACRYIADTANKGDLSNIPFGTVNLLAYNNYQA
Beta-secretase 1, sequence (P56817 whole entry): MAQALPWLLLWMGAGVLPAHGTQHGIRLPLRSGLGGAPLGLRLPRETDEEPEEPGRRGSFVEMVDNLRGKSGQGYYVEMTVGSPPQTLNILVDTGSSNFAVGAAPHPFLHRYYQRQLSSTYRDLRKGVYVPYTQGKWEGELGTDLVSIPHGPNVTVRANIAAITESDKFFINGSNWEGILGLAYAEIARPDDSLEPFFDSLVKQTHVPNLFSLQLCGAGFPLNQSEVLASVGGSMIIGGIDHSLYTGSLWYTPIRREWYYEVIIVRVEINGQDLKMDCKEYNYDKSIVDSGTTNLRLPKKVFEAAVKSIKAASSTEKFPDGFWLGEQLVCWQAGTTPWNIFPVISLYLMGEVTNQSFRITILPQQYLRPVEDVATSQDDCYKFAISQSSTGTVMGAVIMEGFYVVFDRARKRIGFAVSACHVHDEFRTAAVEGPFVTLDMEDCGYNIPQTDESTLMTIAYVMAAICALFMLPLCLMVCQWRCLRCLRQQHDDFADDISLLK
Cathepsin G, sequence (P08311 whole entry): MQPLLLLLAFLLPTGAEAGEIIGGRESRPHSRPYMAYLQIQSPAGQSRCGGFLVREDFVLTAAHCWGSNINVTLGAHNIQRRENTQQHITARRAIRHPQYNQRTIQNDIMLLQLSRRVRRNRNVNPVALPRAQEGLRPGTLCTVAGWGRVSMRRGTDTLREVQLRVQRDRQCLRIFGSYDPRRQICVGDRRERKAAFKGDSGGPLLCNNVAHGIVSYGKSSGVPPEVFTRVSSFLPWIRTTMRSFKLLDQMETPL
Caspase-4, sequence (P49662 81-270 limits assumed): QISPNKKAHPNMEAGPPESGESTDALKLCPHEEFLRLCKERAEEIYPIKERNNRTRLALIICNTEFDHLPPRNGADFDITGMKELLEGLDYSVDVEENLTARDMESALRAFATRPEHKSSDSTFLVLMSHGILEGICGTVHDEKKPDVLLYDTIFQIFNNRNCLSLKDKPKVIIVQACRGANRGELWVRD
Caspase-4, sequence (P49662 290-377 limits assumed): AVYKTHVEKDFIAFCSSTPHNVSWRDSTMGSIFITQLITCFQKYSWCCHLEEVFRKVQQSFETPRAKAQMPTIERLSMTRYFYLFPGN
Disintegrin and metalloproteinase domain-containing protein 17, sequence (P78536 whole entry, the tested form may be a part): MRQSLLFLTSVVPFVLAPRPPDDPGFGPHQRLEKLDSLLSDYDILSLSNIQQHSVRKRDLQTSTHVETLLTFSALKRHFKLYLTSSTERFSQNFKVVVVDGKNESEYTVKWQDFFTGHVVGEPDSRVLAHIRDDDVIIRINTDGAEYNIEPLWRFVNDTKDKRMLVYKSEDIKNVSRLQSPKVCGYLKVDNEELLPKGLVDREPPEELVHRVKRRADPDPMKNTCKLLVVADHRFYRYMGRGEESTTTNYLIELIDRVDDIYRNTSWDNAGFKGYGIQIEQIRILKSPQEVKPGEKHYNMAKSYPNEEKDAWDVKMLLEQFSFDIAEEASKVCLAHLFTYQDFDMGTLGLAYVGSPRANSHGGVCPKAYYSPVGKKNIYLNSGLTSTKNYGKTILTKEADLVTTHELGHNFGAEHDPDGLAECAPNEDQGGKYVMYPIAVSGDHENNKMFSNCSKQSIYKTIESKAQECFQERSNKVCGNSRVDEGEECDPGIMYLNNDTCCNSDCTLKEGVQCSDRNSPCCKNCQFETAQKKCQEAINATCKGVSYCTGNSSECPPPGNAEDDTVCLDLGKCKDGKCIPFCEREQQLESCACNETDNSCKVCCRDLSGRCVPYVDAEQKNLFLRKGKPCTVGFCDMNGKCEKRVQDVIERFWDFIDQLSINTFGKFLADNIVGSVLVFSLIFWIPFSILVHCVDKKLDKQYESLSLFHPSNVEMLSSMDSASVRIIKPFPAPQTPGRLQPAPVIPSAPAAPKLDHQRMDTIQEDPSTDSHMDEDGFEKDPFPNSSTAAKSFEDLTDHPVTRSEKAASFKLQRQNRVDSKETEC

IC50 (Cruzipain [1]) | IC50 (Procathepsin L) | Compound | IC50 (Cathepsin L2) | IC50 (Cathepsin Z) | IC50 (Dipeptidyl peptidase 1) | IC50 [4] | IC50 [5] | IC50 (Papain) | IC50 (Cathepsin K) | IC50 (Pro-cathepsin H) | Activity (Canis familiaris) | IC50 (Cruzipain [6]) | IC50 (Cathepsin S) | IC50 [7] | Activity (Rattus norvegicus) | Activity (Mus musculus) | IC50 (Kallikrein-4) | further results
– | – | N#Cc1nc(N)nc(N(c2ccccc2)c2ccccc2)n1 | – | – | – | – | > 1 µM | – | – | – | – | 70 nM | – | > 10 µM | – | – | – | Ki (Cruzipain [8]): 180 nM
13 nM | 7940 nM | N#Cc1nc(Nc2cc(F)cc(F)c2)c2ncn(CC(F)F)c2n1 | – | – | – | – | – | – | – | – | – | – | – | – | – | – | – | pIC50 [9]: 4.19; IC50 (Cathepsin G): 148 µM; IC50 (Neutrophil elastase): 85.1 µM
251 nM | 562 nM | CCNc1nc(C#N)nc2c1ncn2-c1cc(F)cc(F)c1 | 70.8 µM | 316 nM | 589 nM | 135 µM | – | 33.1 nM | 50.1 nM | 646 nM | Non-toxic | – | 105 nM | – | Non-toxic | Non-toxic | 178 µM | pIC50 [10]: 4.3; IC50 (Caspase-1): 70.8 µM

Compound | IC50 (Cruzipain [1]) | IC50 (Procathepsin L) | IC50 (Cathepsin L2) | IC50 (Cathepsin Z) | IC50 (Dipeptidyl peptidase 1) | IC50 [4] | IC50 [5] | IC50 (Papain) | IC50 (Cathepsin K) | IC50 (Pro-cathepsin H) | Activity (Canis familiaris) | IC50 (Cruzipain [6]) | IC50 (Cathepsin S) | IC50 [7] | Activity (Rattus norvegicus) | Activity (Mus musculus) | IC50 (Kallikrein-4) | further results
CCn1cnc2c(Nc3cc(F)cc(F)c3)nc(C#N)nc21 | 10 nM | 117 nM | 0.24 µM | 933 nM | 34.7 nM | 72.4 µM | 6 µM | 44.7 nM | 23.4 nM | 126 nM | Non-toxic | 0.2 nM | 15.8 nM | < 0.006 µM | Non-toxic | Non-toxic | 14.5 µM | IC50 [2]: 74.1 µM; pIC50 [3]: 4.19; Activity (Trypanosoma cruzi): inactive; IC50 (Cathepsin B): 10.7 µM; IC50 (Caspase-4): 33.1 µM; IC50 (Beta-secretase 1): 63.1 µM; IC50 (Proteinase K): 74.1 µM
